For 37 sequences, Tm and folding enthalpy results are on record in the array DNA melting data of Ke et al. (doi:10.1101/2024.01.08.574731).

A short description of data set [1]: melting temperature; fluorescence melt of hairpins on a sequencing array, two-state fit, raised by 9.35 °C to match UV melts. Particulars: sodium 0.088 M. In a few lines:
(§1)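 Hairpins were imaged by Cy3 fluorescence on a sequenced MiSeq flow cell with annealed Cy3 and quencher oligos, in 50 mM Na-HEPES pH 8.0, 25 mM NaCl, in 2.5 °C steps up to 60 °C. Bootstrapped two-state fits of normalised signals gave melting temperature and folding enthalpy. Four replicates were combined by inverse variance, and fitted temperatures were raised by 9.35 °C to match UV melts.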

A short description of data set [2]: folding enthalpy; higher = less favourable; fluorescence melt of hairpins on a sequencing array, two-state fit. The conditions noted are these: sodium 0.088 M. In short, it runs like this:
as §1

For the sequence GCCTTGACGAAAGTCGGC (((..(((....)))))), the Tm in data set [1] was 50.3 °C. Besides, in data set [2], the folding enthalpy is -16 kcal/mol.

For GCCTTGCCGAAAGGCGGC (((..(((....)))))), the Tm in data set [1] was determined as 67.5 °C. Further, the folding enthalpy in data set [2] is -10.8 kcal/mol.

Take GCCTTGCGAAAGCAGCGC ((..(((....)))..)): the Tm in data set [1] was found to be 52.9 °C. Besides, the folding enthalpy in data set [2] is -14.6 kcal/mol.

On to GCCTTGCGAAAGCAGGGC (((.(((....))).))), for which, in data set [1], the Tm was 69 °C. In data set [2], the folding enthalpy was -29.5 kcal/mol.

As to GCCTTGCGAAAGCATAGC ((..(((....)))..)), in data set [1], the Tm worked out at 50.8 °C. In addition, the folding enthalpy in data set [2] is -9.69 kcal/mol.

Turning to GCCTTGCGAAAGCCATGC ((.(.((....)).).)), the Tm in data set [1] was found to be 27 °C. Also, the folding enthalpy in data set [2] is -3.66 kcal/mol.

Regarding GCCTTGCGAAAGCCTGGC (((..((....))..))), in data set [1], the Tm is 53.9 °C. Besides, in data set [2], the folding enthalpy was -18.7 kcal/mol.

As to GCCTTGCGAAAGCGAAGC ((.(.((....)).).)), the Tm in data set [1] stood at 45 °C. Moreover, the folding enthalpy in data set [2] is -8.01 kcal/mol.

For the sequence GCCTTGCGAAAGCGCGGC (((..((....))..))), the Tm in data set [1] worked out at 57.1 °C. Also, the folding enthalpy in data set [2] is -18 kcal/mol.

For GCCTTGCGAAAGCTACGC ((.(.((....)).).)), in data set [1], the Tm stood at 46.3 °C. Further, in data set [2], the folding enthalpy is -10.2 kcal/mol.

Take GCCTTGCGAAAGCTTGGC (((..((....))..))): in data set [1], the Tm amounted to 60 °C. Besides, in data set [2], the folding enthalpy is -20.9 kcal/mol.

Turning to GCCTTGGGAAACCAGGGC (((.(((....))).))), the Tm in data set [1] was found to be 52.7 °C. Besides, the folding enthalpy in data set [2] was -46.8 kcal/mol.

As to GCCTTGGGAAACCGAGGC ((((.((....)).)))), the Tm in data set [1] amounted to 56.6 °C. Further, in data set [2], the folding enthalpy is -39.8 kcal/mol.

As to GCCTTTCGAAAGAATGGC (((.(((....))).))), the Tm in data set [1] was 53 °C. Moreover, the folding enthalpy in data set [2] is -42.6 kcal/mol.

For the sequence GCGAAAACTCGC ((((....)))), the Tm in data set [1] was 41.7 °C. Also, in data set [2], the folding enthalpy is -13.1 kcal/mol.

Turning to GCGAAACGTCGC ((((....)))), the Tm in data set [1] was found to be 47.8 °C. For the same sequence, the folding enthalpy in data set [2] is -19.5 kcal/mol.

Consider GCGAAAGGTCGC ((((....)))), for which, in data set [1], the Tm worked out at 41.4 °C. Moreover, the folding enthalpy in data set [2] is -14.1 kcal/mol.

Take GCGAAAGTTCGC ((((....)))): the Tm in data set [1] was 47.2 °C. The folding enthalpy in data set [2] is -19.6 kcal/mol.

Take GCGAAATGTCGC ((((....)))): in data set [1], the Tm worked out at 44.8 °C. Besides, the folding enthalpy in data set [2] was -18.6 kcal/mol.

Regarding GCGAAATTTCGC ((((....)))), the Tm in data set [1] worked out at 51.7 °C. In data set [2], the folding enthalpy is -42.6 kcal/mol.

Consider GCGAACACTCGC ((((....)))), for which the Tm in data set [1] came to 45 °C. Also, the folding enthalpy in data set [2] was -23.5 kcal/mol.

As to GCGAACCGAAAGGTCGC (((.(((....)))))), the Tm in data set [1] was found to be 67.5 °C. Moreover, the folding enthalpy in data set [2] is -31.8 kcal/mol.

As to GCGAACCTCGC ((((...)))), the Tm in data set [1] worked out at 46 °C. For the same sequence, the folding enthalpy in data set [2] is -17.7 kcal/mol.

As to GCGAACGAAAGTTGACGC ((((((....)))..))), the Tm in data set [1] came out at 44.1 °C. The folding enthalpy in data set [2] is -23 kcal/mol.

Take GCGAACGATCGC ((((....)))): the Tm in data set [1] was found to be 41.1 °C. In addition, in data set [2], the folding enthalpy is -21.1 kcal/mol.

With GCGAACGCTCGC ((((....)))), the Tm in data set [1] was determined as 59.6 °C. Moreover, the folding enthalpy in data set [2] is -12.2 kcal/mol.

In the case of GCGAACGGAAACACTCGC ((((..(....)..)))), in data set [1], the Tm is 32.3 °C. Further, in data set [2], the folding enthalpy was -21.9 kcal/mol.

For GCGAACGGAAACGTCCGC (((.(((....))).))), the Tm in data set [1] came to 54.6 °C. Moreover, the folding enthalpy in data set [2] is -40.2 kcal/mol.

For GCGAACGTTCGC ((((....)))), the Tm in data set [1] worked out at 55.8 °C. For the same sequence, in data set [2], the folding enthalpy is -39.5 kcal/mol.

On to GCGAACTATCGC ((((....)))), for which the Tm in data set [1] was determined as 45.4 °C. For the same sequence, in data set [2], the folding enthalpy is -20.6 kcal/mol.

Turning to GCGAAGACGAAAGTCCGC (((..(((....)))))), in data set [1], the Tm was determined as 52.4 °C. Besides, in data set [2], the folding enthalpy was -31.9 kcal/mol.

Regarding GCGAAGCCGAAAGGCCGC (((..(((....)))))), in data set [1], the Tm was determined as 58.8 °C. In data set [2], the folding enthalpy was -20.2 kcal/mol.

On to GCGAAGCGAAAGCACCGC (((..((....))..))), for which the Tm in data set [1] turned out to be 43.8 °C. In addition, in data set [2], the folding enthalpy was -9.92 kcal/mol.

With GCGAAGCGAAAGCATGGC ((.(.((....)).).)), the Tm in data set [1] turned out to be 40 °C. Moreover, the folding enthalpy in data set [2] was -5.07 kcal/mol.

As for GCGAAGCGAAAGCATTGC ((.(.((....)).).)), in data set [1], the Tm was 39.1 °C. Besides, the folding enthalpy in data set [2] is -7.27 kcal/mol.

On to GCGAAGCGAAAGCCTCGC ((((.((....)).)))), for which the Tm in data set [1] is 57.8 °C. Moreover, in data set [2], the folding enthalpy was -18.5 kcal/mol.

Take GCGAAGCGAAAGCCTGGC ((.(.((....)).).)): the Tm in data set [1] was determined as 34.1 °C. Also, the folding enthalpy in data set [2] is -5.56 kcal/mol.
